Most compounds without a hit are left out; they make up all but 2.7% or so of the library.
RBBP9 inh: blocks human serine hydrolase RBBP9; O75884; recombinant RBBP9, FP-Rh probe fluorescence polarization; inhibition, % at 7.94 µM; 0.2% of 220,000 active; AID 1515;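 active = inhibition above the campaign mean of all tested compounds plus 3 SD, cut at about 14% in these data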;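 also: plate controls were DMSO wells with RBBP9 for no effect and wells lacking RBBP9 protein for full effect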
Target sequence (O75884 whole entry, looked up): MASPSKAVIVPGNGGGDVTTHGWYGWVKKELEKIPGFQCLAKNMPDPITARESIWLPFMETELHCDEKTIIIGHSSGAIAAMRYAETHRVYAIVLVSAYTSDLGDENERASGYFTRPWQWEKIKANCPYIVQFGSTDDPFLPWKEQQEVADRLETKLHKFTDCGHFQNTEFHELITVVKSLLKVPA
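System: RBBP9 protein / Quantity: 2.5 µM RBBP9 dispensing solution, before mixing / Also added: Serine-hydrolase probe FP-Rh, 375 nM pre-mixing / Dosing: 7.94 µM single dose, 0.794% DMSO / Timing: enzyme-compound preincubation 30 min, then probe labeling 45 min, 25 °C / Signal: FP readout at 525/598 nm / Controls: DMSO-treated enzyme wells and wells lacking RBBP9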
PAFAH2 inh: inhibitors of human PAFAH2 | recombinant PAFAH2, FP-rhodamine activity probe, fluorescence polarization | 0.99% of 340,000 active | Q99487 | AID 492956 | inhibition, % at 3.39 µM;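 active = inhibition above the mean over all tested compounds plus 3 SD, cut at about 30% in these data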;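 also: inhibitors block probe labeling of enzyme so polarization drops; 0% = enzyme with DMSO and 100% = wells lacking PAFAH2 protein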
pPAFAH FP inh: inhibitors of human plasma PAF acetylhydrolase (pPAFAH) | Q13093 | recombinant pPAFAH, FP-rhodamine probe fluorescence polarization | inhibition, % at 3.39 µM | 1.5% of 330,000 active;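 active = inhibition above the mean inhibition across the screen plus 3 SD, cut at about 25% in these data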;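 also: inhibitors block binding of the rhodamine activity-based probe so polarization drops; 0% = enzyme with DMSO and 100% = wells lacking pPAFAH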
Target sequence (Q13093 whole entry, looked up): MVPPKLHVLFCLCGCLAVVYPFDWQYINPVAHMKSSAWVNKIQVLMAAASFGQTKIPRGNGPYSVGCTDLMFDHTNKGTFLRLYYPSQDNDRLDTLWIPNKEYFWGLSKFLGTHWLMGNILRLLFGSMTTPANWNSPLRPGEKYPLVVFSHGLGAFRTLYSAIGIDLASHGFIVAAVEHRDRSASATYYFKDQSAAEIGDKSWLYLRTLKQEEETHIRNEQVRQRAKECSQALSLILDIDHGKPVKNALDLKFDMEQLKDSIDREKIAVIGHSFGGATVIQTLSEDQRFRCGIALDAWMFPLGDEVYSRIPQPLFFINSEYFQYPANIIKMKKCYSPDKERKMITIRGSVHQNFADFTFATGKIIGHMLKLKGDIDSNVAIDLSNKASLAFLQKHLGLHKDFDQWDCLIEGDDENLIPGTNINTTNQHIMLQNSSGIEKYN
PAFAH1B2 inh: PAFAH1B2 (human) inhibition. P68402. 1.2% of 340,000 active. inhibition, % at 3.39 µM. recombinant PAFAH1B2, FP-rhodamine activity probe, fluorescence polarization;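 active = inhibition above the mean of all tested compounds plus 3 SD, cut at about 24% in these data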;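 also: 0% = enzyme with DMSO and 100% = wells lacking PAFAH1B2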
PAFAH1B3 inh: blocks human PAF acetylhydrolase 1B catalytic subunit 3; AID 492972; inhibition, % at 3.39 µM; recombinant PAFAH1B3, FP-rhodamine probe, fluorescence polarization; Q15102; 0.28% of 340,000 active;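 active = inhibition above the screen-wide average of all tested compounds plus 3 SD, cut at about 25% in these data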;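 also: 0% = enzyme with DMSO only and 100% = wells lacking PAFAH1B3 protein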
* hit, by the source's call; · = no result shown.

SMILES | RBBP9 inh | PAFAH2 inh | pPAFAH FP inh | PAFAH1B2 inh | PAFAH1B3 inh
Cn1c(N)c(C(=O)CSc2nc(C3CC3)n(-c3ccccc3)n2)c(=O)[nH]c1=O | · | 6.6 | 31.8* | 3.4 | 2.8
N#Cc1c(N)[nH]c(=S)c(C#N)c1-c1ccccc1 | -5.7 | 11.3 | 4.8 | 8.8 | 2.4
CC1CC(=O)N(C)c2cc([N+](=O)[O-])ccc2N1 (stereo unspecified) | -3.2 | 4.9 | 4.3 | 2.5 | -0.2
O=C(N/N=C/c1ccccn1)c1ccccc1 | -7.9 | -6.3 | 6.8 | 3.2 | 7.5
Cc1cc(SCC#N)n2nc(C)c(-c3ccccc3)c2n1 | 1.3 | 9.4 | 31.9* | -1.1 | 3.2
COc1ccc(/C=C/C(=O)CC(O)(c2ccccc2)C(F)(F)F)cc1 (stereo unspecified) | -2.3 | 10.0 | -4.0 | 25.5* | 10.2
CC(C(=O)O)N(C(=O)c1ccccc1)c1ccc(F)cc1 (stereo unspecified) | -5.0 | -0.1 | 5.0 | 29.0* | 9.1
COc1ccc(/C=N/N(c2ccccc2)c2ccccc2)cc1O | · | 8.3 | · | 7.1 | 15.3
CCN1CCN(C(c2cccs2)C(C)NC(=S)NC2CCCCC2)CC1 (stereo unspecified) | -1.1 | -3.1 | 33.6* | 0.9 | 6.8
Cc1cc(C)cc(NC(=O)Nc2ccc(-n3ccc(C(F)(F)F)n3)cc2)c1 | -5.2 | 2.3 | -24.3 | 49.0* | 6.7
NC(=O)c1c(NC(=O)CN2CCN(S(=O)(=O)c3ccccc3)CC2)sc2c1CCC2 | · | 12.8 | 15.5 | 35.0* | 4.1
CCOc1ccc(CCNC(=O)CCNC(=O)c2ccc(Br)cc2)cc1OCC | · | -0.2 | 2.7 | 1.1 | 7.3
CC1=C/C(=C(\c2ccc(O)c(C)c2)c2ccccc2S(=O)(=O)O)C=CC1=O | · | 1.8 | 5.0 | 6.6 | 5.2
FC(F)Oc1ccc(N=C2SCC3CCCCN23)cc1 (stereo unspecified) | · | 6.9 | 32.8* | 0.8 | 13.1
COc1ccc([N+](=O)[O-])cc1N(CC(=O)NCCSc1ccccc1)S(C)(=O)=O | 3.1 | 2.6 | 0.5 | 21.0 | 12.7
Cc1nn(-c2ncc(C(F)(F)F)cc2Cl)c(=O)n1-c1c(F)cccc1F | -3.7 | 7.0 | 30.0* | -1.5 | 8.3
O=C(COC(=O)c1cccc([N+](=O)[O-])c1)NC1CCCC1 | · | 8.6 | 16.9 | 1.4 | 6.5
Cc1c(N=C2C=C(Br)C(=O)C(Br)=C2)c(=O)n(-c2ccccc2)n1C | 7.2 | 15.7 | · | 35.0* | 2.5
CCC(C)c1c(NS(=O)(=O)c2ccc(C)cc2)o[nH]c1=O (stereo unspecified) | · | -4.5 | · | 4.4 | 4.0
O=c1[nH]c(SCCOc2cccc3ccccc23)nc2ccccc12 | -5.7 | -1.0 | 3.2 | 2.4 | 2.6
CCOCCCNC(=O)c1cc(Cl)c(NC(=O)C2=C(C)OCCS2)cc1OC | · | -3.7 | 2.0 | 4.8 | 3.0
CCOc1ccc(Br)cc1C1=NN(C(C)=O)C(c2ccc([N+](=O)[O-])s2)O1 (stereo unspecified) | · | 39.0* | · | 9.9 | 17.0
CC(C)(C)N=Cc1c(O)ccc2oc3c(c12)CCCC3 | · | 10.9 | 2.1 | 4.0 | 7.5
Cc1ccc(C)c(S(=O)(=O)N2CCN(C(=O)CCNS(=O)(=O)c3ccc(C)c(C)c3)CC2)c1 | · | 5.5 | 27.1* | 3.1 | 6.0
COc1ccc(C(C)(C)NC(=O)C2CCC(=O)N(C3CC3)C2)cc1OC (stereo unspecified) | · | 0.2 | 0.6 | 1.8 | -0.4
SMILES | RBBP9 inh | PAFAH2 inh | pPAFAH FP inh | PAFAH1B2 inh | PAFAH1B3 inh
Cc1ccc(S(=O)(=O)NC(CC(C)C)C(=O)Nc2ccncc2)cc1 (stereo unspecified) | · | 6.7 | 1.6 | 24.7* | -3.9
Cc1c(C=Nc2ccc(S(=O)(=O)N(C)C)cc2)c(O)[nH]c(=O)c1C#N | · | -2.9 | 4.1 | -0.9 | 4.7
O=S(=O)(NC1CCCCCCC1)c1ccccc1 | · | 3.3 | 6.3 | 11.4 | 1.6
COCCNC(=O)NC12CC3(C)CC(C)(CC(C)(C3)C1)C2 | -4.9 | -1.3 | 1.2 | 3.2 | 0.8
CCn1c(SCc2nc3ccccc3[nH]2)nnc1-c1ccc(OC)cc1 | -4.9 | 1.0 | -3.1 | 0.1 | -5.9
O=C(Nc1cc(S(=O)(=O)N2CCCCC2)ccc1Cl)c1ccccc1NS(=O)(=O)c1ccc(F)cc1 | -14.3 | 1.6 | 22.0 | 29.6* | 18.5
Cc1ccc(Cl)c(NC(=O)COC(=O)c2nn(C)c(=O)c3ccccc23)c1Cl | · | 2.5 | -0.5 | -0.5 | -0.2
Cc1cc(NC(=O)CSCC(=O)Nc2cc(C(F)(F)F)ccc2N2CCOCC2)no1 | · | -4.6 | 2.1 | 25.6* | 1.2
c1cc(CNCCNCc2ccncc2)ccn1 | · | -0.2 | · | 3.6 | 2.2
CCCOc1ccc(CC(=O)NCCc2ccccc2)cc1OC | · | 5.1 | 2.9 | 3.4 | 10.9
Cc1nc2scc(-c3ccccc3)c2c(=O)n1N | -0.9 | 1.4 | 3.7 | -2.9 | 6.7
O=[N+]([O-])c1cc2oc3c(c2c(C=NCc2ccncc2)c1O)CCCC3 | -10.1 | 37.3* | · | 8.4 | 26.4*
N/C(=N\OC(=O)CCCOc1ccccc1)c1ccc(Br)cc1 | -5.6 | 3.6 | -0.5 | 80.8* | 2.8
CCN(CC)S(=O)(=O)c1ccc(/C=C/C(=O)OCC(=O)Nc2ccc(C(N)=O)cc2)cc1 | -9.3 | -6.5 | -2.4 | -3.9 | -9.8
CCOc1ccccc1C(=O)OCC(=O)Nc1ncc(C(F)(F)F)cc1Cl | -6.6 | 4.2 | 26.8* | 3.9 | 11.2
C[C@@H]1CN([C@H](C)CO)C(=O)c2cc(NC(=O)Cc3ccccc3)ccc2O[C@H]1CN(C)Cc1ccc(Oc2ccccc2)cc1 | · | 4.2 | 25.2* | -0.4 | -2.9
COc1cccc(CSc2nc3sc(C)c(C)c3c(=O)n2Cc2ccco2)c1 | -5.9 | -2.4 | 25.8* | -0.5 | 6.7
Cc1ccc(CNC(=O)CCn2cc(-c3ccc(C)cc3)nc2-c2ccncc2)cc1 | · | -0.5 | 6.6 | 16.4 | 1.6
COc1ccc(CNC(=O)c2ccc(CS(=O)(=O)c3ccc(C)cc3)o2)cc1 | · | 4.6 | 7.5 | 5.5 | 5.1
CC1CCc2c(sc(NC(=O)c3cccn3C)c2C(N)=O)C1 (stereo unspecified) | · | 5.0 | 29.0* | -4.7 | 2.7
CC(C)CNC1=CC(=O)CC(c2ccco2)C1 (stereo unspecified) | -1.0 | 18.3 | 10.5 | 4.8 | 3.2
O=C(COC(=O)c1cc(S(=O)(=O)N2CCCC2)ccc1O)Nc1ccccc1Br | · | 49.4* | 2.4 | 2.5 | -2.1
CCN(c1ccccc1)S(=O)(=O)c1ccc(OC)c(OC)c1 | 4.5 | -3.6 | 2.1 | 8.6 | 0.4
O=C1/C(=C\c2ccco2)SC(=S)N1Cc1ccccc1 | -6.2 | 17.0 | 25.4* | -7.0 | 9.6
CC(C)c1c(C#N)c(N)nc(SCC(=O)c2cc3ccccc3oc2=O)c1C#N | 2.4 | -0.6 | 5.3 | -3.8 | 2.6
C=CC(=O)NC1CC2CCC1(C)C2(C)C (stereo unspecified) | 5.4 | -8.5 | -1.9 | 1.4 | 5.1
Cc1ccc(CNC(=O)C(=O)NCC2CCCN2S(=O)(=O)c2cccs2)cc1 (stereo unspecified) | · | 2.8 | 3.8 | 12.3 | 8.8

Assay outcomes deposited in PubChem BioAssay by The Scripps Research Institute Molecular Screening Center.
